How the values were obtained:
[1] = Growth inhibition of african green monkey Vero cells assessed as BrdU incorporation at 183.6 uM after 72 hrs by spectrophotometry; assay type: cell-based; details: chlorocebus sabaeus, read-out: GI
Method in brief: (§1)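 Cells were seeded at 10⁴ cells/mL and preincubated. Compounds were dissolved in DMSO and added at two fixed concentrations, then incubated for 72 h. End-point was BrdU labelling with ELISA detection, read spectrophotometrically. Result is % growth inhibition versus untreated controls. Triplicates.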

Vero [2] = experiment: Growth inhibition of african green monkey Vero cells assessed as BrdU incorporation at 36.7 uM after 72 hrs by spectrophotometry; assay type: cell-based; details: chlorocebus sabaeus; method in brief: as §1
T47D [3] = experiment: Growth inhibition of human T47D cells assessed as BrdU incorporation at 36.7 uM after 72 hrs by spectrophotometry; assay type: functional; details: read-out: GI
Method in brief: (§2)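 Each cell line was seeded at 10⁴ cells per mL and preincubated. Test agents were dissolved in DMSO, added at two examined concentrations (10 and 50 per mL by mass), and incubated for 72 h. The end-point was BrdU labeling and detection kit III read on an ELISA reader. Percent growth inhibition was calculated against untreated controls, in triplicate.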

[4] = Growth inhibition of HSF cells assessed as BrdU incorporation at 36.7 uM after 72 hrs by spectrophotometry; assay type: cell-based; details: human, read-out: GI; method in brief: as §1
SiHa [5] = experiment: Growth inhibition of human SiHa cells assessed as BrdU incorporation at 183.6 uM after 72 hrs by spectrophotometry; assay type: functional; details: read-out: GI; method in brief: as §1
Jurkat [6] = experiment: Cytotoxicity against human Jurkat cells assessed as cell viability at 50 uM after 24 hrs by MTT assay relative to control; assay type: functional; details: read-out: Activity
Method in brief: (§3)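 Jurkat T-cell leukaemia line grown in RPMI 1640 with 10% FBS, 2 mM L-glutamine and gentamycin at 37 °C, 5% CO2, kept in log phase. Compounds were dissolved in DMSO and applied for 24 h. Cells were washed in HEPES-buffered medium (pH 7.4) and given MTT at 0.5 mg/mL for 45 min at 37 °C. Formazan was dissolved in DMSO and read at 570 nm. Viability is % of control, from three independent measurements.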

[7] = Cytotoxicity against HSF cells assessed as cell viability at 50 uM after 24 hrs by MTT assay relative to control; assay type: cell-based; details: human, read-out: Activity
Method in brief: (§4)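 Normal human skin fibroblasts (HSF, primary line) were exposed to DMSO-dissolved compound for 24 h. Viability was read by MTT tetrazolium reduction and expressed against untreated control set at 100%.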

T47D [8] = experiment: Growth inhibition of human T47D cells assessed as BrdU incorporation at 183.6 uM after 72 hrs by spectrophotometry; assay type: functional; details: read-out: GI; method in brief: as §2
Mus musculus = experiment: Neurotoxicity in ip dosed Swiss albino mouse assessed as impair in motor coordination at 0.1 LD50 concentration by rotarod test; assay type: toxicity, organism-based; details: in vivo
Method in brief: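 Male Albino Swiss mice (20-25 g), housed 8-10 per cage at 20 ± 1 °C on a 12/12 h light-dark cycle with food and water ad libitum. Randomized groups of 10. Compound given i.p. as a suspension in 3% Tween 80 at 10 mL kg^-1; controls received the same volume of vehicle. Tests run 8 a.m.-3 p.m.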

T47D [9] = experiment: Growth inhibition of human T47D cells assessed as BrdU incorporation after 72 hrs by spectrophotometry; assay type: functional, cell-based
Method in brief: (§5)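 Cancer cells were seeded at 10⁴ cells/mL, preincubated, then exposed for 72 h to DMSO-dissolved compound. Growth was read by BrdU labelling with ELISA spectrophotometry. IC50 was taken from 72 h dose–survival curves. Triplicates.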

SiHa [10] = experiment: Growth inhibition of human SiHa cells assessed as BrdU incorporation at 36.7 uM after 72 hrs by spectrophotometry; assay type: functional; details: read-out: GI; method in brief: as §1
[11] = Growth inhibition of HSF cells assessed as BrdU incorporation at 183.6 uM after 72 hrs by spectrophotometry; assay type: cell-based; details: human, read-out: GI; method in brief: as §1
SiHa [12] = experiment: Growth inhibition of human SiHa cells assessed as BrdU incorporation after 72 hrs by spectrophotometry; assay type: functional, cell-based; method in brief: as §5
[13] = Growth inhibition of human LS180 cells assessed as BrdU incorporation after 72 hrs by spectrophotometry; assay type: functional, cell-based; details: LS180, 72 h; method in brief: as §5
[14] = Cytotoxicity against HSF cells assessed as cell viability at 1 uM after 24 hrs by MTT assay relative to control; assay type: cell-based; details: human, read-out: Activity; method in brief: as §4
[15] = Growth inhibition of human LS180 cells assessed as BrdU incorporation at 36.7 uM after 72 hrs by spectrophotometry; assay type: functional; details: LS180, 72 h, read-out: GI; method in brief: as §1
[16] = Growth inhibition of human LS180 cells assessed as BrdU incorporation at 183.6 uM after 72 hrs by spectrophotometry; assay type: functional; details: LS180, 72 h, read-out: GI; method in brief: as §1
Jurkat [17] = experiment: Cytotoxicity against human Jurkat cells assessed as decrease in cell viability after 24 hrs by MTT assay; assay type: functional, cell-based
Method in brief: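 Jurkat cells grown in RPMI 1640/10% FBS at 37 °C, 5% CO2, with 24 h exposure to DMSO-dissolved compound. Read-out was MTT reduction: 0.5 mg/mL in HEPES-buffered medium for 45 min, formazan in DMSO, absorbance at 570 nm. IC50 was taken from 24 h dose–survival curves.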

Jurkat [18] = experiment: Cytotoxicity against human Jurkat cells assessed as cell viability at 100 uM after 24 hrs by MTT assay relative to control; assay type: functional; details: read-out: Activity; method in brief: as §3
Jurkat [19] = experiment: Cytotoxicity against human Jurkat cells assessed as cell viability at 1 uM after 24 hrs by MTT assay relative to control; assay type: functional; details: read-out: Activity; method in brief: as §3
[20] = Cytotoxicity against HSF cells assessed as cell viability at 100 uM after 24 hrs by MTT assay relative to control; assay type: cell-based; details: human, read-out: Activity; method in brief: as §4
SiHa [21] = experiment: Growth inhibition of human SiHa cells assessed as BrdU incorporation at 34.9 uM after 72 hrs by spectrophotometry; assay type: functional; details: read-out: GI; method in brief: as §1
[22] = Growth inhibition of HSF cells assessed as BrdU incorporation at 34.9 uM after 72 hrs by spectrophotometry; assay type: cell-based; details: human, read-out: GI; method in brief: as §1
[23] = Growth inhibition of human LS180 cells assessed as BrdU incorporation at 174.6 uM after 72 hrs by spectrophotometry; assay type: functional; details: LS180, 72 h, read-out: GI; method in brief: as §1
[24] = Growth inhibition of HSF cells assessed as BrdU incorporation at 174.6 uM after 72 hrs by spectrophotometry; assay type: cell-based; details: human; method in brief: as §1
T47D [25] = experiment: Growth inhibition of human T47D cells assessed as BrdU incorporation at 34.9 uM after 72 hrs by spectrophotometry; assay type: functional; details: read-out: GI; method in brief: as §2
T47D [26] = experiment: Growth inhibition of human T47D cells assessed as BrdU incorporation at 174.6 uM after 72 hrs by spectrophotometry; assay type: functional; details: read-out: GI; method in brief: as §2
Vero [27] = experiment: Growth inhibition of african green monkey Vero cells assessed as BrdU incorporation at 34.9 uM after 72 hrs by spectrophotometry; assay type: cell-based; details: chlorocebus sabaeus; method in brief: as §1
[28] = Growth inhibition of human LS180 cells assessed as BrdU incorporation at 34.9 uM after 72 hrs by spectrophotometry; assay type: functional; details: LS180, 72 h, read-out: GI; method in brief: as §1
[29] = Growth inhibition of african green monkey Vero cells assessed as BrdU incorporation at 174.6 uM after 72 hrs by spectrophotometry; assay type: cell-based; details: chlorocebus sabaeus, read-out: GI; method in brief: as §1
SiHa [30] = experiment: Growth inhibition of human SiHa cells assessed as BrdU incorporation at 174.6 uM after 72 hrs by spectrophotometry; assay type: functional; details: read-out: GI; method in brief: as §1
T47D [31] = experiment: Growth inhibition of human T47D cells assessed as BrdU incorporation at 155.9 uM after 72 hrs by spectrophotometry; assay type: functional; details: read-out: GI
SiHa [32] = experiment: Growth inhibition of human SiHa cells assessed as BrdU incorporation at 31.2 uM after 72 hrs by spectrophotometry; assay type: functional; details: read-out: GI
T47D [33] = experiment: Growth inhibition of human T47D cells assessed as BrdU incorporation at 31.2 uM after 72 hrs by spectrophotometry; assay type: functional; details: read-out: GI
[34] = Growth inhibition of african green monkey Vero cells assessed as BrdU incorporation at 155.9 uM after 72 hrs by spectrophotometry; assay type: cell-based; details: chlorocebus sabaeus, read-out: GI
[35] = Growth inhibition of human LS180 cells assessed as BrdU incorporation at 31.2 uM after 72 hrs by spectrophotometry; assay type: functional; details: LS180, 72 h, read-out: GI
Vero [36] = experiment: Growth inhibition of african green monkey Vero cells assessed as BrdU incorporation at 31.2 uM after 72 hrs by spectrophotometry; assay type: cell-based; details: chlorocebus sabaeus
[37] = Growth inhibition of HSF cells assessed as BrdU incorporation at 31.2 uM after 72 hrs by spectrophotometry; assay type: cell-based; details: human, read-out: GI
SiHa [38] = experiment: Growth inhibition of human SiHa cells assessed as BrdU incorporation at 155.9 uM after 72 hrs by spectrophotometry; assay type: functional; details: read-out: GI
[39] = Growth inhibition of HSF cells assessed as BrdU incorporation at 155.9 uM after 72 hrs by spectrophotometry; assay type: cell-based; details: human, read-out: GI
[40] = Growth inhibition of human LS180 cells assessed as BrdU incorporation at 155.9 uM after 72 hrs by spectrophotometry; assay type: functional; details: LS180, 72 h, read-out: GI

SMILES | viability at 50 µM (Jurkat [6]) | viability at 24 h, 50 µM [7] | viability at 24 h, 1 µM [14] | viability at 100 µM (Jurkat [18]) | viability at 1 µM (Jurkat [19]) | viability at 24 h, 100 µM [20] | also measured
NNC(=O)c1nnc2n(c1=O)CCN2c1ccccc1 | 82% | 83% | 82% | 33% | 89% | 82% | inhibition at 72 h, 183.6 µM [1]: 0%; growth inhibition (GI) (Vero [2]): 2%; inhibition of growth at 36.7 µM (T47D [3]): 4%; inhibition at 72 h, 36.7 µM [4]: 16%; inhibition of growth at 183.6 µM (SiHa [5]): 0%; inhibition of growth at 183.6 µM (T47D [8]): 9%; Activity (Mus musculus): Non-toxic; IC50 (T47D [9]): > 100 µM; inhibition of growth at 36.7 µM (SiHa [10]): 0%; inhibition at 72 h, 183.6 µM [11]: 20%; IC50 (SiHa [12]): > 100 µM; IC50 [13]: > 100 µM; inhibition of growth at 36.7 µM [15]: 0%; inhibition of growth at 183.6 µM [16]: 15%; IC50 (Jurkat [17]): 85.5 µM
CCOC(=O)c1nnc2n(c1=O)CCN2c1ccc(Cl)c(Cl)c1 | 28% | 84% | 102% | 23% | 91% | 85% | Activity (Mus musculus): Non-toxic; IC50 (T47D [9]): > 100 µM; IC50 (SiHa [12]): > 100 µM; IC50 [13]: > 100 µM; IC50 (Jurkat [17]): 32.2 µM
CCOC(=O)c1nnc2n(c1=O)CCN2c1ccc(OC)cc1 | 110% | 100% | 104% | 110% | 118% | 97% | 
Cc1ccc(N2CCn3c2nnc(C(=O)NN)c3=O)cc1 | 87% | 111% | 109% | 79% | 93% | 95% | inhibition of growth at 34.9 µM (SiHa [21]): 11%; inhibition at 72 h, 34.9 µM [22]: 0%; inhibition of growth at 174.6 µM [23]: 14%; growth inhibition (GI) [24]: 0%; inhibition of growth at 34.9 µM (T47D [25]): 5%; inhibition of growth at 174.6 µM (T47D [26]): 8%; growth inhibition (GI) (Vero [27]): 2%; inhibition of growth at 34.9 µM [28]: 0%; inhibition at 72 h, 174.6 µM [29]: 0%; inhibition of growth at 174.6 µM (SiHa [30]): 9%
CCOC(=O)c1nnc2n(c1=O)CCN2c1cccc(Cl)c1 | 111% | 103% | 104% | 107% | 114% | 98% | inhibition of growth at 155.9 µM (T47D [31]): 41%; inhibition of growth at 31.2 µM (SiHa [32]): 41%; inhibition of growth at 31.2 µM (T47D [33]): 26%; inhibition at 72 h, 155.9 µM [34]: 25%; inhibition of growth at 31.2 µM [35]: 30%; growth inhibition (GI) (Vero [36]): 20%; inhibition at 72 h, 31.2 µM [37]: 16%; inhibition of growth at 155.9 µM (SiHa [38]): 52%; inhibition at 72 h, 155.9 µM [39]: 17%; inhibition of growth at 155.9 µM [40]: 35%
CCOC(=O)c1nnc2n(c1=O)CCN2c1ccc(C)cc1 | 89% | 87% | 91% | 93% | 83% | 82% | 
CCOC(=O)c1nnc2n(c1=O)CCN2c1ccccc1 | 103% | 98.1% | 91.6% | 105% | 82% | 77.1% | 

— ChEMBL document CHEMBL1141657, “Synthesis, structure elucidation and identification of antitumoural properties of novel fused 1,2,4-triazine aryl derivatives” (Eur J Med Chem, 2008)
